In brackets after ≈: the same amount, converted by molar mass. Activity calls are given as the source filed them. The calls are words filed in the database; no cut-off is given here.
Columns and labels:
Vibrio cholerae [1] = experiment: Antibacterial activity against Vibrio cholerae isolate 7201 at 1 to 1000 ug/ml after overnight incubation by disc diffusion method; type: functional
Bacillus subtilis [2] = experiment: Antibacterial activity against Bacillus subtilis UC564; type: functional
Summary of the method: (§1)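 MIC by broth and agar dilution. Broth: 0.1 ml suspension (2 × 10^6 cfu/ml) in Mueller-Hinton broth with test drug at 1–1000 µg/ml, 37 °C overnight. Agar: serial drug dilutions in Mueller-Hinton agar, spot-inoculated with 2 × 10^6 cfu/spot, 37 °C for 24 h. MIC was the lowest concentration with no visible growth. Antibiotic controls were included.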

Shigella dysenteriae [3] = experiment: Antibacterial activity against Shigella dysenteriae isolate 3 at 1 to 1000 ug/ml after overnight incubation by disc diffusion method; type: functional
Enterococcus faecalis [4] = experiment: Antibacterial activity against Enterococcus faecalis isolate 29212 at 1 to 1000 ug/ml after overnight incubation by disc diffusion method; type: functional
Summary of the method: (§2)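 Disc diffusion on Mueller-Hinton agar. Plates seeded with 0.1 ml bacterial suspension (2 × 10^6 cfu/ml). Sterile 6 mm paper discs were impregnated with compound solutions at 1–1000 µg/ml and incubated at 37 °C overnight. Read-out was the diameter of the clear inhibition zone. Stocks were 1 mg/ml in 4% Tween 80 or 4% propylene glycol.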

Escherichia coli [5] = experiment: Antibacterial activity against Escherichia coli ATCC 25938 at 1 to 1000 ug/ml after overnight incubation by disc diffusion method; type: functional; summary of the method: as §2
Salmonella typhimurium [6] = experiment: Antibacterial activity against Salmonella Typhimurium isolate 11; type: functional, Salmonella enterica subsp. enterica serovar Typhimurium; settings: Salmonella enterica; summary of the method: as §1
Staphylococcus aureus [7] = experiment: Antibacterial activity against Staphylococcus aureus ATCC 25923; type: functional; summary of the method: as §1
Shigella dysenteriae [8] = experiment: Antibacterial activity against Shigella dysenteriae isolate 3; type: functional
Bacillus subtilis [9] = experiment: Antibacterial activity against Bacillus subtilis UC564 at 1 to 1000 ug/ml after overnight incubation by disc diffusion method; type: functional; summary of the method: as §2
Vibrio cholerae [10] = experiment: Antibacterial activity against Vibrio cholerae isolate 720 at 1 to 1000 ug/ml after overnight incubation by disc diffusion method; type: functional
Salmonella typhi [11] = experiment: Antibacterial activity against Salmonella typhi DIRW at 1 to 1000 ug/ml after overnight incubation by disc diffusion method; type: functional
Staphylococcus aureus [12] = experiment: Antibacterial activity against Staphylococcus aureus ATCC 25923 at 1 to 1000 ug/ml after overnight incubation by disc diffusion method; type: functional; summary of the method: as §2
Salmonella typhi [13] = experiment: Antibacterial activity against Salmonella typhi DIRW; type: functional, Salmonella enterica subsp. enterica serovar Typhi; settings: Salmonella enterica
Vibrio parahaemolyticus [14] = experiment: Antibacterial activity against Vibrio parahaemolyticus isolate 72016 at 1 to 1000 ug/ml after overnight incubation by disc diffusion method; type: functional; summary of the method: as §2
Enterococcus faecalis [15] = experiment: Antibacterial activity against Streptococcus faecalis isolate 29212; type: functional; summary of the method: as §1
Klebsiella pneumoniae [16] = experiment: Antibacterial activity against Klebsiella pneumoniae isolate J/1/4; type: functional; summary of the method: as §1
Shigella flexneri [17] = experiment: Antibacterial activity against Shigella flexneri DN13; type: functional; summary of the method: as §1
Shigella flexneri [18] = experiment: Antibacterial activity against Shigella flexneri DN13 at 1 to 1000 ug/ml after overnight incubation by disc diffusion method; type: functional; summary of the method: as §2
Micrococcus luteus [19] = experiment: Antibacterial activity against Micrococcus luteus AGD1; type: functional; summary of the method: as §1
Vibrio cholerae [20] = experiment: Antibacterial activity against Vibrio cholerae isolate 7201; type: functional
Pseudomonas aeruginosa [21] = experiment: Antibacterial activity against Pseudomonas aeruginosa ATCC 27853 at 1 to 1000 ug/ml after overnight incubation by disc diffusion method; type: functional; summary of the method: as §2
Escherichia coli [22] = experiment: Antibacterial activity against Escherichia coli ATCC 25938; type: functional; summary of the method: as §1
Salmonella typhimurium [23] = experiment: Antibacterial activity against Salmonella Typhimurium isolate 11 at 1 to 1000 ug/ml after overnight incubation by disc diffusion method; type: functional, organism-based; settings: Salmonella enterica subsp. enterica serovar Typhimurium; summary of the method: as §2
Klebsiella pneumoniae [24] = experiment: Antibacterial activity against Klebsiella pneumoniae isolate J/1/4 at 1 to 1000 ug/ml after overnight incubation by disc diffusion method; type: functional; summary of the method: as §2
Pseudomonas aeruginosa [25] = experiment: Antibacterial activity against Pseudomonas aeruginosa ATCC 27853; type: functional; summary of the method: as §1
Micrococcus luteus [26] = experiment: Antibacterial activity against Micrococcus luteus AGD1 at 1 to 1000 ug/ml after overnight incubation by disc diffusion method; type: functional; summary of the method: as §2
Vibrio parahaemolyticus [27] = experiment: Antibacterial activity against Vibrio parahaemolyticus isolate 72016; type: functional; summary of the method: as §1
Vibrio cholerae [28] = experiment: Antibacterial activity against Vibrio cholerae isolate 7201 at 10 to 80 ug/ml after overnight incubation by broth dilution method; type: functional, organism-based
Staphylococcus aureus [29] = experiment: Antibacterial activity against Staphylococcus aureus ATCC 25923 at 10 to 80 ug/ml after overnight incubation by broth dilution method; type: functional, organism-based
Summary of the method: (§3)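 Bactericidal testing with double-fold drug dilutions in Mueller-Hinton broth. Tubes inoculated with 1 ml suspension (2 × 10^6 cfu/ml) and shaken at 200 rpm at 37 °C for 24 h. Drug was added at mid-logarithmic growth. Viable colony counts were taken from 1.0 ml aliquots plated on nutrient agar.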

Pseudomonas aeruginosa [30] = experiment: Antibacterial activity against Pseudomonas aeruginosa ATCC 27853 at 10 to 80 ug/ml after overnight incubation by broth dilution method; type: functional, organism-based; summary of the method: as §3
Bacillus subtilis [31] = experiment: Antibacterial activity against Bacillus subtilis UC564 at 10 to 80 ug/ml after overnight incubation by broth dilution method; type: functional, organism-based; summary of the method: as §3
Escherichia coli [32] = experiment: Antibacterial activity against Escherichia coli ATCC 25938 at 10 to 80 ug/ml after overnight incubation by broth dilution method; type: functional, organism-based; summary of the method: as §3
Shigella dysenteriae [33] = experiment: Antibacterial activity against Shigella dysenteriae isolate 3 at 10 to 80 ug/ml after overnight incubation by broth dilution method; type: functional, organism-based
[34] = Salmonella enterica subsp. enterica serovar Typhi

SMILES | diameter of the inhibition zone (DIZ) (Vibrio cholerae [1]) | MIC (Bacillus subtilis [2]) | diameter of the inhibition zone (DIZ) (Shigella dysenteriae [3]) | diameter of the inhibition zone (DIZ) (Enterococcus faecalis [4]) | diameter of the inhibition zone (DIZ) (Escherichia coli [5]) | MIC (Salmonella typhimurium [6]) | MIC (Staphylococcus aureus [7]) | MIC (Shigella dysenteriae [8]) | diameter of the inhibition zone (DIZ) (Bacillus subtilis [9]) | diameter of the inhibition zone (DIZ) (Vibrio cholerae [10]) | diameter of the inhibition zone (DIZ) (Staphylococcus aureus [12]) | MIC (Salmonella typhi [13]) | diameter of the inhibition zone (DIZ) (Vibrio parahaemolyticus [14]) | MIC (Enterococcus faecalis [15]) | MIC (Klebsiella pneumoniae [16]) | MIC (Shigella flexneri [17]) | diameter of the inhibition zone (DIZ) (Shigella flexneri [18]) | MIC (Micrococcus luteus [19]) | MIC (Vibrio cholerae [20]) | diameter of the inhibition zone (DIZ) (Pseudomonas aeruginosa [21]) | other results
CCOC(=O)c1cc(C(=O)c2ccccc2)n2ccc3ccccc3c12 | 10.2 mm | 64 µg/mL (≈ 186 µM) | 9.7 mm | 7 mm | 11.2 mm | 256 µg/mL (≈ 746 µM) | 256 µg/mL (≈ 746 µM) | 128 µg/mL (≈ 373 µM) | 11.4 mm | 10.2 mm | 8.3 mm | > 500 µg/mL | 8 mm | 256 µg/mL (≈ 746 µM) | 256 µg/mL (≈ 746 µM) | 256 µg/mL (≈ 746 µM) | 7.1 mm | 500 µg/mL (≈ 1460 µM) | 32 µg/mL (≈ 93.2 µM) | 11 mm | diameter of the inhibition zone (DIZ) (Salmonella typhi [11]; [34]): inactive; MIC (Escherichia coli [22]): 64 µg/mL (≈ 186 µM); diameter of the inhibition zone (DIZ) (Salmonella typhimurium [23]): inactive; diameter of the inhibition zone (DIZ) (Klebsiella pneumoniae [24]): 8.5 mm; MIC (Pseudomonas aeruginosa [25]): 64 µg/mL (≈ 186 µM); diameter of the inhibition zone (DIZ) (Micrococcus luteus [26]): 8.1 mm; MIC (Vibrio parahaemolyticus [27]): 256 µg/mL (≈ 746 µM)
N#Cc1cc(C(=O)c2ccccc2)n2ccc3ccccc3c12 | 11 mm | 128 µg/mL (≈ 432 µM) | inactive | inactive | 8 mm | > 500 µg/mL | 256 µg/mL (≈ 864 µM) | > 500 µg/mL | 7.5 mm | 11 mm | 7.5 mm | > 500 µg/mL | inactive | > 500 µg/mL | 32 µg/mL (≈ 108 µM) | > 500 µg/mL | inactive | > 500 µg/mL | 32 µg/mL (≈ 108 µM) | 9.5 mm | diameter of the inhibition zone (DIZ) (Salmonella typhi [11]; [34]): inactive; MIC (Escherichia coli [22]): 256 µg/mL (≈ 864 µM); diameter of the inhibition zone (DIZ) (Salmonella typhimurium [23]): inactive; diameter of the inhibition zone (DIZ) (Klebsiella pneumoniae [24]): 11 mm; MIC (Pseudomonas aeruginosa [25]): 64 µg/mL (≈ 216 µM); diameter of the inhibition zone (DIZ) (Micrococcus luteus [26]): inactive; MIC (Vibrio parahaemolyticus [27]): > 500 µg/mL
COC(=O)c1c(C(=O)OC)c2ccc3ccccc3n2c1C(=O)c1ccccc1 | inactive | 32 µg/mL (≈ 82.6 µM) | 11.5 mm | 12 mm | 12.1 mm | 500 µg/mL (≈ 1290 µM) | 500 µg/mL (≈ 1290 µM) | 16 µg/mL (≈ 41.3 µM) | 10.2 mm | inactive | inactive | 128 µg/mL (≈ 330 µM) | inactive | 64 µg/mL (≈ 165 µM) | 64 µg/mL (≈ 165 µM) | 500 µg/mL (≈ 1290 µM) | inactive | > 500 µg/mL | 500 µg/mL (≈ 1290 µM) | inactive | Activity (Vibrio cholerae [28]): Active; Activity (Staphylococcus aureus [29]): Active; diameter of the inhibition zone (DIZ) (Salmonella typhi [11]): 7.5 mm; Activity (Pseudomonas aeruginosa [30]): Active; Activity (Bacillus subtilis [31]): Active; Activity (Escherichia coli [32]): Active; MIC (Escherichia coli [22]): > 500 µg/mL; diameter of the inhibition zone (DIZ) (Salmonella typhimurium [23]): inactive; diameter of the inhibition zone (DIZ) (Klebsiella pneumoniae [24]): 10 mm; MIC (Pseudomonas aeruginosa [25]): > 500 µg/mL; Activity (Shigella dysenteriae [33]): Active; diameter of the inhibition zone (DIZ) (Micrococcus luteus [26]): inactive; MIC (Vibrio parahaemolyticus [27]): > 500 µg/mL

Source: ChEMBL document CHEMBL1781935, “Amberlite-IRA-402 (OH) ion exchange resin mediated synthesis of indolizines, pyrrolo [1,2-a] quinolines and isoquinolines: antibacterial and antifungal evaluation of the products” (2011)
